ChEMBL document CHEMBL1149096 (J Med Chem, 2004)
Active and inactive are the calls of the source.

Species on record: Mus musculus
Experiment: Antinociceptive effect was determined by the ability to exhibit 80% reduction of naloxone induced sensitivity; Yes
Assay type: functional, organism-based
Conditions: not given

Row | Compound | Activity
1 | CN1CC[C@]23c4c5ccc(O)c4O[C@H]2c2ncc(-c4ccc(Br)cc4)cc2C[C@H]3[C@H]1C5 | Active
2 | CN1CC[C@]23c4c5ccc(O)c4O[C@H]2c2ncc(-c4ccc(Cl)cc4)cc2C[C@H]3[C@H]1C5 | Active

Biological target: T1, Kappa-type opioid receptor (Cavia porcellus, UniProt P41144)
Experiment: Agonistic activity towards Opioid receptor kappa 1 was determined in [35S]GTP-gamma-S, binding assay in guinea pig caudate
Assay type: functional
Conditions: not given
Outline: (§1)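 Guinea pig caudate membranes (10-20 µg protein) incubated 3 h at 22 °C in Tris-HCl pH 7.4 containing 100 mM NaCl, 10 mM MgCl2, 1 mM EDTA, 100 µM GDP and 0.05-0.1 nM [35S]GTP-γ-S, then filtered and counted. Nonspecific binding defined with 10 µM GTP-γ-S. Site isolation used CTAP, nor-BNI, NTI or TIPP. […] Three experiments pooled; logistic fit.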

T1 sequence (P41144 whole entry): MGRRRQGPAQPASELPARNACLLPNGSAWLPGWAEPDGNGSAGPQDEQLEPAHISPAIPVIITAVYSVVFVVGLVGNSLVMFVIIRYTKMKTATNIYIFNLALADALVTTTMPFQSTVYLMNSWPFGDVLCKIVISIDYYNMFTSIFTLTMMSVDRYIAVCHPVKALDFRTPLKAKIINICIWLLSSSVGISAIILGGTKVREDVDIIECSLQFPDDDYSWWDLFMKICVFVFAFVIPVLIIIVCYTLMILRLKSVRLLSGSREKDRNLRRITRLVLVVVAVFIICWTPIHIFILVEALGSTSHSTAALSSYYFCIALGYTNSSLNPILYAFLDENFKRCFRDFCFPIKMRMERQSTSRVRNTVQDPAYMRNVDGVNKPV

Row | Compound | EC50
3 | CN1CC[C@]23c4c5ccc(O)c4O[C@H]2c2ncc(-c4ccc(Br)cc4)cc2C[C@H]3[C@H]1C5 | Not Active
4 | CN1CC[C@]23c4c5ccc(O)c4O[C@H]2c2ncc(-c4ccc(Cl)cc4)cc2C[C@H]3[C@H]1C5 | Not Active
5 | CN1CC[C@]23c4c5ccc(O)c4O[C@H]2c2ncc(-c4ccc(Cl)c(Cl)c4)cc2C[C@H]3[C@H]1C5 | Not Active
6 | CN1CC[C@]23c4c5ccc(O)c4O[C@H]2c2ncc(-c4ccc(Cl)cc4Cl)cc2C[C@H]3[C@H]1C5 | Not Active

Species on record: Mus musculus
Experiment: Antinociceptive effect was determined by the ability to exhibit 80% reduction of naloxone induced sensitivity; Partial
Assay type: functional, organism-based
Conditions: not given

Row | Compound | Activity
7 | CN1CC[C@]23c4c5ccc(O)c4O[C@H]2c2ncc(-c4ccc(Cl)cc4)cc2C[C@@]3(O)[C@H]1C5 | Weak activity

Biological target: T2, Mu-type opioid receptor (Cavia porcellus, UniProt P97266)
Experiment: Apparent binding affinity of compound was determined by antagonism towards Opioid receptor mu 1in [35S]GTP-gamma-S, binding assay in guinea pig caudate; i = could not be calculated because of agonist activity
Assay type: functional
Conditions: not given

T2 sequence (P97266 whole entry): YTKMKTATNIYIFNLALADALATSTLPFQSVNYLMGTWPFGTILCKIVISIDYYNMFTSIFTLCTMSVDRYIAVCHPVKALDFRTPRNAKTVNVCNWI

Row | Compound | Ki
8 | CN1CC[C@]23c4c5ccc(O)c4O[C@H]2c2ncc(-c4ccc(Cl)cc4)cc2C[C@H]3[C@H]1C5 | Agonist

Biological target: Delta-type opioid receptor (Rattus norvegicus, UniProt P33533)
Experiment: Binding affinity at opioid receptor delta 1 by displacement of [3H]DADLE in rat brain membrane
Assay type: cell membranes
Conditions: not given

Sequence of Delta-type opioid receptor (P33533 whole entry): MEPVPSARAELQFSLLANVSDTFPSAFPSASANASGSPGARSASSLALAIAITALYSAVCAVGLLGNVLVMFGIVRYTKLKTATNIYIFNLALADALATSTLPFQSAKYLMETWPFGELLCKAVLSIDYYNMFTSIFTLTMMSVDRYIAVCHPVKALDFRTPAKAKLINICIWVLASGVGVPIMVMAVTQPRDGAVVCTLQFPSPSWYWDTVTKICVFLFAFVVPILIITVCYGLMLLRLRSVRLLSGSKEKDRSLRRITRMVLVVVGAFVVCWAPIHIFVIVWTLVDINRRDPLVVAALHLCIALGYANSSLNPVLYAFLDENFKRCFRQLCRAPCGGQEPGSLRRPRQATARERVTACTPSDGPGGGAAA

Row | Compound | Ki
9 | CN1CC[C@]23c4c5ccc(O)c4O[C@H]2c2ncc(-c4ccc(Cl)cc4)cc2C[C@@]3(O)[C@H]1C5 | 3.9 nM

Tested on: Mus musculus
Experiment: Analgesic activity was calculated at time of peak drug effect when administered (icv) in mouse warm-water tail withdrawal assay
Assay type: functional
Conditions: not given
Outline: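 Male ICR mice dosed icv (5 µL; water or 100% DMSO) under light ether anaesthesia. 55 °C warm-water tail withdrawal read at 10-180 min, cutoff 10 s. %MPE = 100 × (test − control)/(cutoff − control). A50 and 95% CI taken at peak effect by linear regression.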

Row | Compound | A50
10 | CN1CC[C@]23c4c5ccc(O)c4O[C@H]2c2ncc(-c4ccc(Br)cc4)cc2C[C@H]3[C@H]1C5 | 47.2 nM
11 | CN1CC[C@]23c4c5ccc(O)c4O[C@H]2c2ncc(-c4ccc(Cl)cc4)cc2C[C@H]3[C@H]1C5 | 42.8 nM

Biological target: Mu-type opioid receptor (Cavia porcellus) (UniProt P97266)
Conditions: Ileum, filed as agonist

Sequence of Mu-type opioid receptor (Cavia porcellus) (P97266 whole entry): as the sequence (P97266 whole entry) above

Row | Compound | Ke
12 | CN1CC[C@]23c4c5ccc(O)c4O[C@H]2c2ncc(-c4ccc(Cl)cc4)cc2C[C@H]3[C@H]1C5 | Agonist
13 | CN1CC[C@]23c4c5ccc(O)c4O[C@H]2c2ncc(-c4ccc(Cl)cc4Cl)cc2C[C@H]3[C@H]1C5 | Agonist

Biological target: Delta-type opioid receptor (Mus musculus) (UniProt P32300)
Experiment: Agonist activity by the max response towards opioid receptor delta 1 induced contractions in mouse vas deferens (MVD) smooth muscle contraction assays
Assay type: functional, tissue-based
Conditions: not given
Outline: (§2)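 Electrically stimulated MVD (male ICR mice, 25-40 g) and GPI longitudinal muscle myenteric plexus strips (male Hartley guinea pigs, 250-500 g). Baths held 37 °C oxygenated Krebs bicarbonate (Mg-free for MVD), tension 1 g GPI / 0.5 g MVD. Stimulation 0.1 Hz, 0.4 ms pulses (2 ms MVD), supramaximal voltage. […] IC50 from two to four tissues by nonlinear least squares.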

Sequence of Delta-type opioid receptor (Mus musculus) (P32300 whole entry): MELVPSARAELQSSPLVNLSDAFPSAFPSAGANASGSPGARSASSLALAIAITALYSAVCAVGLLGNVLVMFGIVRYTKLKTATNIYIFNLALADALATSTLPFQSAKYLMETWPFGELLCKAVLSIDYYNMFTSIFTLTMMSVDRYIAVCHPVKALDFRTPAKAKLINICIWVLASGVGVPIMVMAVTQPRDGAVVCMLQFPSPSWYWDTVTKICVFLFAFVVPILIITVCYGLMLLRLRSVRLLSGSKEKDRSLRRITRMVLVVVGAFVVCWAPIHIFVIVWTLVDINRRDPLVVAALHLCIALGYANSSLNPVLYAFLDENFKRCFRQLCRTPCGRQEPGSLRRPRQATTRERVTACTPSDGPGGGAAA

Row | Compound | Response
14 | CN1CC[C@]23c4c5ccc(O)c4O[C@H]2c2ncc(-c4ccc(Cl)cc4Cl)cc2C[C@H]3[C@H]1C5 | 28.3%

Biological target: Opioid receptors; mu & delta (Rattus norvegicus) (UniProt P33533+P33535)
Experiment: Selectivity given as ratio of mu receptor to delta receptor
Assay type: protein assay
Conditions: not given

Sequence of Opioid receptors; mu & delta (Rattus norvegicus) (P33533 whole entry, looked up): as the sequence (P33533 whole entry) above
Sequence of Opioid receptors; mu & delta (Rattus norvegicus) (P33535 whole entry, looked up): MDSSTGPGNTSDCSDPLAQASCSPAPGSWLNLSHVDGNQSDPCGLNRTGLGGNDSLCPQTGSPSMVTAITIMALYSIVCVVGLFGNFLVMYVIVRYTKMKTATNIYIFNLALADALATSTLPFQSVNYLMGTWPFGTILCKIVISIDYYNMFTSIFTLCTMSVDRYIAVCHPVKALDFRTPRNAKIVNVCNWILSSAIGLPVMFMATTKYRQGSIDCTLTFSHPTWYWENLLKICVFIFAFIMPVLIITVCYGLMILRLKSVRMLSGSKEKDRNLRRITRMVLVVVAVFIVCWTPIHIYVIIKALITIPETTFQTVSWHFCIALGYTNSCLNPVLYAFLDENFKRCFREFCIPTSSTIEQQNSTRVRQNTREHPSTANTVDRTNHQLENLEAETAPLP

Row | Compound | Ratio
15 | CN1CC[C@]23c4c5ccc(O)c4O[C@H]2c2ncc(-c4ccc(Br)cc4)cc2C[C@H]3[C@H]1C5 | 40
16 | CN1CC[C@]23c4c5ccc(O)c4O[C@H]2c2ncc(-c4ccc(Cl)cc4)cc2C[C@@]3(O)[C@H]1C5 | 59
17 | CN1CC[C@]23c4c5ccc(O)c4O[C@H]2c2ncc(-c4ccc(Cl)cc4)cc2C[C@H]3[C@H]1C5 | 34
18 | CN1CC[C@]23c4c5ccc(O)c4O[C@H]2c2ncc(-c4ccc(Cl)c(Cl)c4)cc2C[C@H]3[C@H]1C5 | 25
19 | CN1CC[C@]23c4c5ccc(O)c4O[C@H]2c2ncc(-c4ccc(Cl)cc4Cl)cc2C[C@H]3[C@H]1C5 | 88

Biological target: T1, Kappa-type opioid receptor
Experiment: Inhibitory concentration required for 50% inhibition of antagonism towards Opioid receptor kappa 1 in [35S]GTP-gamma-S, binding assay in guinea pig caudate
Assay type: functional
Conditions: not given

Row | Compound | Ki
20 | CN1CC[C@]23c4c5ccc(O)c4O[C@H]2c2ncc(-c4ccc(Cl)c(Cl)c4)cc2C[C@H]3[C@H]1C5 | 4770 nM

Biological target: T2, Mu-type opioid receptor
Experiment: Apparent binding affinity of compound was determined by antagonism towards Opioid receptor mu 1 in [35S]GTP-gamma-S, binding assay in guinea pig caudate
Assay type: functional
Conditions: not given

Row | Compound | Ki
21 | CN1CC[C@]23c4c5ccc(O)c4O[C@H]2c2ncc(-c4ccc(Br)cc4)cc2C[C@H]3[C@H]1C5 | > 1000 nM
22 | CN1CC[C@]23c4c5ccc(O)c4O[C@H]2c2ncc(-c4ccc(Cl)c(Cl)c4)cc2C[C@H]3[C@H]1C5 | > 1000 nM
23 | CN1CC[C@]23c4c5ccc(O)c4O[C@H]2c2ncc(-c4ccc(Cl)cc4Cl)cc2C[C@H]3[C@H]1C5 | > 1000 nM

Biological target: T2, Mu-type opioid receptor
Experiment: Inhibitory concentration for inhibition of Opioid receptor mu 1 induced contractions in guinea pig ileum (GPI) smooth muscle assays
Assay type: functional, tissue-based
Conditions: not given
Outline: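 Electrically stimulated MVD (male ICR mice, 25-40 g) and GPI longitudinal muscle myenteric plexus strips (male Hartley guinea pigs, 250-500 g). Baths held 37 °C oxygenated Krebs bicarbonate (Mg-free for MVD), tension 1 g GPI / 0.5 g MVD. Stimulation 0.1 Hz, 0.4 ms pulses (2 ms MVD), supramaximal voltage. IC50 from two to four tissues by nonlinear least squares.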

Row | Compound | IC50
24 | CN1CC[C@]23c4c5ccc(O)c4O[C@H]2c2ncc(-c4ccc(Br)cc4)cc2C[C@H]3[C@H]1C5 | 666 nM
25 | CN1CC[C@]23c4c5ccc(O)c4O[C@H]2c2ncc(-c4ccc(Cl)cc4)cc2C[C@H]3[C@H]1C5 | 177 nM
26 | CN1CC[C@]23c4c5ccc(O)c4O[C@H]2c2ncc(-c4ccc(Cl)c(Cl)c4)cc2C[C@H]3[C@H]1C5 | 447 nM
27 | CN1CC[C@]23c4c5ccc(O)c4O[C@H]2c2ncc(-c4ccc(Cl)cc4Cl)cc2C[C@H]3[C@H]1C5 | 724 nM

Biological target: T2, Mu-type opioid receptor
Experiment: Agonistic activity towards Opioid receptor mu 1 was determined in [35S]GTP-gamma-S, binding assay in guinea pig caudate; g = not active as an agonist
Assay type: functional
Conditions: not given
Outline: as §1

Row | Compound | EC50
28 | CN1CC[C@]23c4c5ccc(O)c4O[C@H]2c2ncc(-c4ccc(Cl)cc4)cc2C[C@@]3(O)[C@H]1C5 | Not Active

Same assay, conditions: read-out: EC50

Row | Compound | EC50
29 | CN1CC[C@]23c4c5ccc(O)c4O[C@H]2c2ncc(-c4ccc(Br)cc4)cc2C[C@H]3[C@H]1C5 | 3220 nM
30 | CN1CC[C@]23c4c5ccc(O)c4O[C@H]2c2ncc(-c4ccc(Cl)cc4)cc2C[C@H]3[C@H]1C5 | 900 nM
31 | CN1CC[C@]23c4c5ccc(O)c4O[C@H]2c2ncc(-c4ccc(Cl)c(Cl)c4)cc2C[C@H]3[C@H]1C5 | 1310 nM
32 | CN1CC[C@]23c4c5ccc(O)c4O[C@H]2c2ncc(-c4ccc(Cl)cc4Cl)cc2C[C@H]3[C@H]1C5 | 225 nM

Species on record: Cavia porcellus
Experiment: Selectivity given as ratio of kappa receptor to delta receptor
Conditions: not given

Row | Compound | Ratio
33 | CN1CC[C@]23c4c5ccc(O)c4O[C@H]2c2ncc(-c4ccc(Br)cc4)cc2C[C@H]3[C@H]1C5 | 18
34 | CN1CC[C@]23c4c5ccc(O)c4O[C@H]2c2ncc(-c4ccc(Cl)cc4)cc2C[C@@]3(O)[C@H]1C5 | 120
35 | CN1CC[C@]23c4c5ccc(O)c4O[C@H]2c2ncc(-c4ccc(Cl)cc4)cc2C[C@H]3[C@H]1C5 | 18
36 | CN1CC[C@]23c4c5ccc(O)c4O[C@H]2c2ncc(-c4ccc(Cl)c(Cl)c4)cc2C[C@H]3[C@H]1C5 | 75
37 | CN1CC[C@]23c4c5ccc(O)c4O[C@H]2c2ncc(-c4ccc(Cl)cc4Cl)cc2C[C@H]3[C@H]1C5 | 366

Species on record: Mus musculus
Experiment: Antinociceptive effect was determined at 100 nM in mouse
Assay type: functional
Conditions: not given

Row | Compound | Activity
38 | CN1CC[C@]23c4c5ccc(O)c4O[C@H]2c2ncc(-c4ccc(Cl)c(Cl)c4)cc2C[C@H]3[C@H]1C5 | 44%
39 | CN1CC[C@]23c4c5ccc(O)c4O[C@H]2c2ncc(-c4ccc(Cl)cc4Cl)cc2C[C@H]3[C@H]1C5 | 40%

Biological target: Delta-type opioid receptor (Mus musculus) (UniProt P32300)
Conditions: Vas deferens

Row | Compound | Ke
40 | CN1CC[C@]23c4c5ccc(O)c4O[C@H]2c2ncc(-c4ccc(Br)cc4)cc2C[C@H]3[C@H]1C5 | 20 nM
41 | CN1CC[C@]23c4c5ccc(O)c4O[C@H]2c2ncc(-c4ccc(Cl)cc4)cc2C[C@@]3(O)[C@H]1C5 | 38.2
42 | CN1CC[C@]23c4c5ccc(O)c4O[C@H]2c2ncc(-c4ccc(Cl)cc4)cc2C[C@H]3[C@H]1C5 | 21.9 nM
43 | CN1CC[C@]23c4c5ccc(O)c4O[C@H]2c2ncc(-c4ccc(Cl)cc4Cl)cc2C[C@H]3[C@H]1C5 | 5.02 nM

Biological target: Delta-type opioid receptor (Mus musculus) (UniProt P32300)
Experiment: Agonist activity by the maximum response towards opioid receptor delta 1 induced contractions in mouse vas deferens (MVD) smooth muscle contraction assays
Assay type: functional, tissue-based
Conditions: not given
Outline: as §2

Row | Compound | Response
44 | CN1CC[C@]23c4c5ccc(O)c4O[C@H]2c2ncc(-c4ccc(Br)cc4)cc2C[C@H]3[C@H]1C5 | 44%
45 | CN1CC[C@]23c4c5ccc(O)c4O[C@H]2c2ncc(-c4ccc(Cl)cc4)cc2C[C@@]3(O)[C@H]1C5 | 58%

Biological target: T1, Kappa-type opioid receptor
Experiment: Agonistic activity towards Opioid receptor kappa 1 was determined in [35S]GTP-gamma-S, binding assay in guinea pig caudate; g = not active as an agonist
Assay type: functional
Conditions: not given
Outline: as §1

Row | Compound | EC50
46 | CN1CC[C@]23c4c5ccc(O)c4O[C@H]2c2ncc(-c4ccc(Cl)cc4)cc2C[C@@]3(O)[C@H]1C5 | Not Active

Biological target: Delta-type opioid receptor (Mus musculus) (UniProt P32300)
Conditions: Vas deferens; filed as agonist

Row | Compound | Ke
47 | CN1CC[C@]23c4c5ccc(O)c4O[C@H]2c2ncc(-c4ccc(Cl)c(Cl)c4)cc2C[C@H]3[C@H]1C5 | Agonist

Species on record: Mus musculus
Experiment: Antinociceptive effect was determined at 300 nM in mouse
Assay type: functional
Conditions: not given

Row | Compound | Activity
48 | CN1CC[C@]23c4c5ccc(O)c4O[C@H]2c2ncc(-c4ccc(Cl)cc4)cc2C[C@@]3(O)[C@H]1C5 | 43%

Species on record: Cavia porcellus
Conditions: Ileum, filed as agonist

Row | Compound | Ke
49 | CN1CC[C@]23c4c5ccc(O)c4O[C@H]2c2ncc(-c4ccc(Cl)c(Cl)c4)cc2C[C@H]3[C@H]1C5 | Agonist

Biological target: Mu-type opioid receptor (Cavia porcellus) (UniProt P97266)
Conditions: Ileum, filed as agonist
Remark: another data set of the same source

Row | Compound | Ke
50 | CN1CC[C@]23c4c5ccc(O)c4O[C@H]2c2ncc(-c4ccc(Br)cc4)cc2C[C@H]3[C@H]1C5 | Agonist
51 | CN1CC[C@]23c4c5ccc(O)c4O[C@H]2c2ncc(-c4ccc(Cl)cc4)cc2C[C@@]3(O)[C@H]1C5 | Agonist
